In ChEMBL document CHEMBL3792386, “Design, Synthesis, and Biological Evaluation of Novel Selenium (Se-NSAID) Molecules as Anticancer Agents” (J Med Chem, 2016):
Active and inactive are the calls of the source. No cut-off for these calls is given here.

Columns and labels:
MEF = experiment: Cytotoxicity against mouse MEF at 1 to 10 uM after 48 hrs by MTT assay; format: cell-based
Outline: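 Cells (HCT116, nHDF in serum-free fibroblast medium with growth kit, or MEFs) exposed to increasing compound concentrations for 48 h at 37 °C. Viability read by MTT: 3000 cells/well, triplicate, MTT 3 h before end, formazan in DMSO, absorbance 570/630 nm. Mean ± SD.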

HCT-116 [1] = experiment: Induction of apoptosis in human HCT116 cells assessed as late apoptotic cells at 2.5 uM after 24 hrs by 7-ADD and caspase 3/7 activity-based flow cytometry (reference value: 1.70%); format: functional
[2] = Antiproliferative activity against human PANC1 cells assessed as reduction in cell viability after 72 hrs by MTT assay; format: functional, cell-based; conditions: PANC-1, 72 h
Outline: (§1)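 3000 cells/well incubated in triplicate with serial concentrations of compound for 24, 48 or 72 h at 37 °C. MTT (5.0 mg/mL solution) added 3 h before the end. Formazan dissolved in DMSO, absorbance read at 570 and 630 nm. Viability normalised to vehicle control. IC50 from non-linear regression (variable slope), mean ± SD of triplicates.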

HCT-116 [3] = experiment: Effect on cell cycle in human HCT116 cells assessed as inhibition of cyclin E1 expression at 1 to 10 uM after 24 hrs by Western blot method; format: functional, cell-based
Outline: (§2)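 CRC cells treated at indicated doses for 24 h. Whole-cell lysates made in RIPA buffer with protease and phosphatase inhibitors and cleared at 15,000 rpm for 10 min. Resolved on 4-12% gels, transferred to PVDF, probed for cell-cycle proteins, detected by ECL. Membranes stripped for sequential probing.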

UACC-903 [4] = experiment: Potency index, ratio IC50 of selecoxib-1-GSH to IC50 of compound for human UACC-903 cells after 48 and 72 hrs; format: functional
HCT-116 [5] = experiment: Induction of cell cycle arrest in human HCT116 cells assessed as accumulation at S phase at 5 uM after 12 hrs by propidium iodide staining-based flow cytometry (reference value: 55%); format: functional
HCT-116 [6] = experiment: Induction of apoptosis in human HCT116 cells assessed as late apoptotic cells at 2.5 uM after 24 hrs by annexin V/7-ADD staining-based flow cytometry (reference value: 1.65%); format: functional
HCT-116 [7] = experiment: Induction of apoptosis in human HCT116 cells assessed as early apoptotic cells at 5 uM after 24 hrs by 7-ADD and caspase 3/7 activity-based flow cytometry (reference value: 2.45%); format: functional
NCI-H460 [8] = experiment: Antiproliferative activity against human NCI-H460 cells assessed as reduction in cell viability after 24 hrs by MTT assay; format: functional, cell-based; conditions: NCI-H460, 24 h; outline: as §1
HT-29 = experiment: Antiproliferative activity against human HT-29 cells assessed as reduction in cell viability after 24 hrs by MTT assay; format: functional, cell-based; conditions: HT-29, 24 h; outline: as §1
HCT-116 [9] = experiment: Induction of ROS generation in human HCT116 cells at 10 uM after 24 hrs by flow cytometry (reference value: 12.42%); format: functional
NCI-H460 [10] = experiment: Antiproliferative activity against human NCI-H460 cells assessed as reduction in cell viability after 48 hrs by MTT assay; format: functional, cell-based; conditions: NCI-H460, 48 h; outline: as §1
HCT-116 [11] = experiment: Induction of apoptosis in human HCT116 cells assessed as dead cells at 10 uM after 24 hrs by annexin V/7-ADD staining-based flow cytometry (reference value: 3.10%); format: functional
HCT-116 [12] = experiment: Induction of apoptosis in human HCT116 cells assessed as dead cells at 2.5 uM after 24 hrs by annexin V/7-ADD staining-based flow cytometry (reference value: 3.10%); format: functional
HCT-116 [13] = experiment: Effect on cell cycle in human HCT116 cells assessed as inhibition of cyclin B1 expression at 1 to 10 uM after 24 hrs by Western blot method; format: functional, cell-based; outline: as §2
HCT-116 [14] = experiment: Induction of ROS generation in human HCT116 cells at 5 uM after 24 hrs by flow cytometry (reference value: 12.42%); format: functional
HCT-116 [15] = experiment: Induction of ROS generation in human HCT116 cells at 10 uM after 6 hrs by flow cytometry (reference value: 6%); format: functional
HCT-116 [16] = experiment: Induction of apoptosis in human HCT116 cells assessed as live cells at 5 uM after 24 hrs by annexin V/7-ADD staining-based flow cytometry (reference value: 90.05%); format: functional
[17] = Antiproliferative activity against human HCT116 cells assessed as reduction in cell viability after 48 hrs by MTT assay; format: functional, cell-based; conditions: HCT-116, 48 h; outline: as §1
HCT-116 [18] = experiment: Induction of apoptosis in human HCT116 cells assessed as dead cells at 2.5 uM after 24 hrs by 7-ADD and caspase 3/7 activity-based flow cytometry (reference value: 3.25%); format: functional
[19] = Antiproliferative activity against human PANC1 cells assessed as reduction in cell viability after 24 hrs by MTT assay; format: functional, cell-based; conditions: PANC-1, 24 h; outline: as §1
HCT-116 [20] = experiment: Induction of apoptosis in human HCT116 cells assessed as dead cells at 10 uM after 24 hrs by 7-ADD and caspase 3/7 activity-based flow cytometry (reference value: 3.25%); format: functional
UACC-903 [21] = experiment: Antiproliferative activity against human UACC-903 cells assessed as reduction in cell viability after 72 hrs by MTT assay; format: functional, cell-based; conditions: UACC-903, 72 h; outline: as §1
HepG2 = experiment: Antiproliferative activity against human HepG2 cells assessed as reduction in cell viability after 24 hrs by MTT assay; format: functional, cell-based; conditions: HepG2, 24 h; outline: as §1
RKO = experiment: Antiproliferative activity against human RKO cells assessed as reduction in cell viability after 24 hrs by MTT assay; format: functional, cell-based; outline: as §1
[22] = Antiproliferative activity against human DU145 cells assessed as reduction in cell viability after 24 hrs by MTT assay; format: functional, cell-based; conditions: DU-145, 24 h; outline: as §1
HCT-116 [23] = experiment: Induction of cell cycle arrest in human HCT116 cells assessed as accumulation at S phase at 5 uM after 24 hrs by propidium iodide staining-based flow cytometry (reference value: 48%); format: functional
HCT-116 [24] = experiment: Induction of cell cycle arrest in human HCT116 cells assessed as accumulation at G1 phase at 5 uM after 12 hrs by propidium iodide staining-based flow cytometry (reference value: 35%); format: functional
HCT-116 [25] = experiment: Induction of apoptosis in human HCT116 cells assessed as early apoptotic cells at 5 uM after 24 hrs by annexin V/7-ADD staining-based flow cytometry (reference value: 5.20%); format: functional
HCT-116 [26] = experiment: Induction of apoptosis in human HCT116 cells assessed as late apoptotic cells at 5 uM after 24 hrs by 7-ADD and caspase 3/7 activity-based flow cytometry (reference value: 1.70%); format: functional
[27] = Effect on cell cycle in human HCT116 cells assessed as upregulation of cyclin p21 expression after 24 hrs by Western blot method; format: functional, cell-based; conditions: HCT-116; outline: as §2
[28] = Induction of cell death in human HCT116 cells at 15 uM after 24 hrs by ethidium bromide staining-based fluorescence microscopy; format: functional, HCT-116
Outline: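 HCT116 cells treated 24 h with DMSO, 1 mM aspirin or 15 μM compound, then trypsinised. Cells were stained with calcein-AM (live, esterase activity) and ethidium homodimer-1 (dead, membrane loss). Cells were imaged by fluorescence microscopy with a 20X objective, and percent dead cells was counted. Values are mean ±SD.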

[29] = Antiproliferative activity against human SKOV3 cells assessed as reduction in cell viability after 72 hrs by MTT assay; format: functional, cell-based; conditions: SK-OV-3, 72 h; outline: as §1

SMILES: CC(=O)Oc1ccccc1C(=O)NCC[Se]C#N
- Activity (MEF): Non-toxic
- Activity (HCT-116 [1]): 9.05%
- IC50 [2]: 2.6 µM
- inhibition (HCT-116 [3]): Active
- Ratio IC50 (UACC-903 [4]): >=5
- Activity (HCT-116 [5]): 14%
- Activity (HCT-116 [6]): 8.3%
- Activity (HCT-116 [7]): 44%
- IC50 (NCI-H460 [8]): > 50 µM
- IC50 (HT-29): 3.4 µM
- Activity (HCT-116 [9]): 80.54%
- IC50 (NCI-H460 [10]): 2.4 µM
- Activity (HCT-116 [11]): 1.6%
- Activity (HCT-116 [12]): 1.25%
- inhibition (HCT-116 [13]): Active
- Activity (HCT-116 [14]): 66.42%
- Activity (HCT-116 [15]): 16.54%
- Activity (HCT-116 [16]): 31.2%
- IC50 [17]: 2.5 µM
- Activity (HCT-116 [18]): 2.1%
- IC50 [19]: 12.1 µM
- Activity (HCT-116 [20]): 2.25%
- IC50 (UACC-903 [21]): 2.9 µM
- IC50 (HepG2): 16 µM
- IC50 (RKO): 13.3 µM
- IC50 [22]: 8.2 µM
- Activity (HCT-116 [23]): 13%
- Activity (HCT-116 [24]): 62%
- Activity (HCT-116 [25]): 36.15%
- Activity (HCT-116 [26]): 32.8%
- Activity [27]: Dose-dependent effect
- Activity [28]: 51%
- IC50 [29]: 4.4 µM
